Results on 12 compounds are retold here after ChEMBL document CHEMBL1123131, “Examination of a series of 8-[3-[bis(4-fluorophenyl)amino]propyl]-1-aryl-1,3,8- triazaspiro[4.5]decan-4-ones as potential antipsychotic agents” (J Med Chem, 1985).

For the first experiment, the system named is Rattus norvegicus. The experiment in a line: The compound was tested (after peroral administration) for its ability to induce catalepsy in rats. In kind it is functional. The note with it: po. In outline:
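Fasted male Long-Evans hooded rats, 180–220 g, used once; oral intubation, suspended in 0.2% methylcellulose if insoluble. At least three doses, eight rats per dose. Forepaws placed on a horizontal rod 11.5 cm high, read every 30 min for 1 h then hourly to 6 h, 24 h if needed. Partial scores summed; ED50 by nonlinear regression.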
For the compound `CN1CN(c2ccc(F)cc2)C2(CCN(CCCN(c3ccc(F)cc3)c3ccc(F)cc3)CC2)C1=O`, the ED50 stood at 54 mg/kg.

In turn, `CCN(CC)CCN1CN(c2ccccc2)C2(CCN(CCCN(c3ccc(F)cc3)c3ccc(F)cc3)CC2)C1=O` had an ED50 of 138 mg/kg.

Take `O=C(CCCN1CCC2(CC1)C(=O)NCN2c1ccccc1)c1ccc(F)cc1` [SPIPERONE]: the ED50 was determined as 10.8 mg/kg.

A further experiment concerns Mus musculus. The experiment in a line: Antipsychotic activity using locomotor activity (LMA)-inverted screen test in mice (i.p. admin.). In kind it is functional. To be noted: ip, read-out: MED. The method, boiled down: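 Unfasted male Swiss-Webster mice, 20–30 g, nine per dose; ip 1 h before testing in 0.2% methocel, 10 mL/kg; 10, 30, 100 mg/kg, three replicates. Inverted-screen falloff over 60 s, then photocell locomotion for 60 min versus vehicle. MED = lowest dose giving >60% locomotor inhibition with <60% falloff.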
With `O=C1NCN(c2ccc(Cl)cc2)C12CCN(CCCN(c1ccc(F)cc1)c1ccc(F)cc1)CC2`, the minimal effective dose came to 30 mg/kg.

For the compound `O=C1N(Cc2ccccc2)CN(c2ccccc2)C12CCN(CCCN(c1ccc(F)cc1)c1ccc(F)cc1)CC2`, the minimal effective dose was > 100 mg/kg.

For `CN1CN(c2cccc(C(F)(F)F)c2)C2(CCN(CCCN(c3ccc(F)cc3)c3ccc(F)cc3)CC2)C1=O`, the minimal effective dose was found to be 30 mg/kg.

As for `Cc1ccc(N2CNC(=O)C23CCN(CCCN(c2ccc(F)cc2)c2ccc(F)cc2)CC3)cc1`, the minimal effective dose was ≤ 10 mg/kg.

For the compound `COc1ccc(N2CNC(=O)C23CCN(CCCN(c2ccc(F)cc2)c2ccc(F)cc2)CC3)cc1`, the minimal effective dose was 30 mg/kg.

Take `CC(C)c1ccc(N2CNC(=O)C23CCN(CCCN(c2ccc(F)cc2)c2ccc(F)cc2)CC3)cc1`: the minimal effective dose is > 100 mg/kg.

In the case of `O=C1N(COCc2ccccc2)CN(c2ccccc2)C12CCN(CCCN(c1ccc(F)cc1)c1ccc(F)cc1)CC2`, the minimal effective dose was found to be 100 mg/kg.

For the compound `CN1CN(c2ccc(F)cc2)C2(CCN(CCCN(c3ccc(F)cc3)c3ccc(F)cc3)CC2)C1=O`, the minimal effective dose was ≤ 10 mg/kg.

On to `CCN(CC)CCN1CN(c2ccccc2)C2(CCN(CCCN(c3ccc(F)cc3)c3ccc(F)cc3)CC2)C1=O`, for which the minimal effective dose is ≤ 10 mg/kg.

As for `O=C1NCN(c2cccc(C(F)(F)F)c2)C12CCN(CCCN(c1ccc(F)cc1)c1ccc(F)cc1)CC2`, the minimal effective dose is > 100 mg/kg.

`O=C(CCCN1CCC2(CC1)C(=O)NCN2c1ccccc1)c1ccc(F)cc1` [SPIPERONE]: the minimal effective dose was < 10 mg/kg.

The species entered for a further experiment is Rattus norvegicus. Description: Activity against the suppression of high base line self stimulation with electrodes in the medial forebrain of the posterior hypothalamus of male hooded rats (Peroral admin.). The note with it: po. In kind it is functional. In outline:
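Male hooded rats with electrodes in the medial forebrain bundle of the posterior hypothalamus; rapid high base-line self-stimulation rates served as base lines. Oral dosing, behaviour recorded continuously on cumulative recorders. Active if base-line rate was reduced by 50% for 1.5 h or more. Four rats per dose; ED50 by computer analysis (linear regression from doses bracketing the ED50).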
`O=C1NCN(c2ccc(Cl)cc2)C12CCN(CCCN(c1ccc(F)cc1)c1ccc(F)cc1)CC2` returned an ED50 of 2 mg/kg.

Take `CN1CN(c2cccc(C(F)(F)F)c2)C2(CCN(CCCN(c3ccc(F)cc3)c3ccc(F)cc3)CC2)C1=O`: the 50% effective dose (ED50) is > 16 mg/kg.

Take `O=C1NCN(c2ccccc2F)C12CCN(CCCN(c1ccc(F)cc1)c1ccc(F)cc1)CC2`: the ED50 is > 16 mg/kg.

As to `Cc1ccc(N2CNC(=O)C23CCN(CCCN(c2ccc(F)cc2)c2ccc(F)cc2)CC3)cc1`, the ED50 is > 16 mg/kg.

Regarding `COc1ccc(N2CNC(=O)C23CCN(CCCN(c2ccc(F)cc2)c2ccc(F)cc2)CC3)cc1`, the ED50 is > 16 mg/kg.

On to `O=C1N(COCc2ccccc2)CN(c2ccccc2)C12CCN(CCCN(c1ccc(F)cc1)c1ccc(F)cc1)CC2`, for which the median effective dose (ED50) was > 16 mg/kg.

Compound `CN1CN(c2ccc(F)cc2)C2(CCN(CCCN(c3ccc(F)cc3)c3ccc(F)cc3)CC2)C1=O` came in with an ED50 of 0.96 mg/kg.

`CCN(CC)CCN1CN(c2ccccc2)C2(CCN(CCCN(c3ccc(F)cc3)c3ccc(F)cc3)CC2)C1=O` displayed a median effective dose (ED50) of 5.65 mg/kg.

As for `O=C(CCCN1CCC2(CC1)C(=O)NCN2c1ccccc1)c1ccc(F)cc1` [SPIPERONE], the ED50 came to 1.28 mg/kg. Against the preceding compound, the ED50 is about 4.4-fold lower.
